Experimental data taken from PMC5164959 (Biochemical pharmacology, 2016).

What was measured:
[1] = molecular target: DGKα (Rattus norvegicus, UniProt P51556); assay: Kinase assay with HEK 293T cell homogenate over-expressing DGKα; type: biochemical
How it was run: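 Each reaction held 5 μg homogenate protein, 2 mM extruded PC:PS:DAG liposomes (10 mol% dioleoyl, dioctanoyl or stearoyl-arachidonoyl DAG), buffer B, 1 mM DTT, 1 mM CaCl2 and 1 mM [γ32P]-ATP, run 20 min at 30°C. Test compounds came from DMSO stocks. 32P-PA was counted, normalized to GFP lysate and to DMSO control; IC50 from log[inhibitor] versus normalized response.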

[2] = test system: DGKγ; settings: 30 μM R59022; cited from earlier work
[3] = test system: DGKε; settings: cited from earlier work
[4] = molecular target: 5-HT7 (Homo sapiens, UniProt P34969); assay: Radioligand competition binding assay
How it was run: (§1)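 Run by the NIMH PDSP as radioligand competition binding assays. The primary screen used 10 μM test compound and reported mean percent inhibition of radioligand binding (n=4); above 50% counted as significant. At those receptors, IC50 values came from non-linear regression of competition binding isotherms and were converted to Ki with the Cheng-Prusoff equation.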

[5] = molecular target: 5-HT1D (Homo sapiens, UniProt P28221); assay: Radioligand competition binding assay
How it was run: as §1

[6] = molecular target: 5-HT3 (Homo sapiens, UniProt P46098); assay: Radioligand competition binding assay; settings: 10 μM test compound, n=4
How it was run: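 Run by the NIMH PDSP as a radioligand competition binding primary screen. Test compounds were applied at 10 μM, and the read-out was mean percent inhibition of radioligand binding (n=4).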

[7] = molecular target: 5-HT5A (Homo sapiens, UniProt P47898); assay: Radioligand competition binding assay
How it was run: as §1

[8] = test system: DGKθ; settings: cited from earlier work
[9] = test system: 5-HTRs; assay: Agonist functional assays at 5 serotonin receptors; type: cell-based; settings: 5 receptors where low Ki values were observed; data not shown

DGKα, sequence (P51556 whole entry): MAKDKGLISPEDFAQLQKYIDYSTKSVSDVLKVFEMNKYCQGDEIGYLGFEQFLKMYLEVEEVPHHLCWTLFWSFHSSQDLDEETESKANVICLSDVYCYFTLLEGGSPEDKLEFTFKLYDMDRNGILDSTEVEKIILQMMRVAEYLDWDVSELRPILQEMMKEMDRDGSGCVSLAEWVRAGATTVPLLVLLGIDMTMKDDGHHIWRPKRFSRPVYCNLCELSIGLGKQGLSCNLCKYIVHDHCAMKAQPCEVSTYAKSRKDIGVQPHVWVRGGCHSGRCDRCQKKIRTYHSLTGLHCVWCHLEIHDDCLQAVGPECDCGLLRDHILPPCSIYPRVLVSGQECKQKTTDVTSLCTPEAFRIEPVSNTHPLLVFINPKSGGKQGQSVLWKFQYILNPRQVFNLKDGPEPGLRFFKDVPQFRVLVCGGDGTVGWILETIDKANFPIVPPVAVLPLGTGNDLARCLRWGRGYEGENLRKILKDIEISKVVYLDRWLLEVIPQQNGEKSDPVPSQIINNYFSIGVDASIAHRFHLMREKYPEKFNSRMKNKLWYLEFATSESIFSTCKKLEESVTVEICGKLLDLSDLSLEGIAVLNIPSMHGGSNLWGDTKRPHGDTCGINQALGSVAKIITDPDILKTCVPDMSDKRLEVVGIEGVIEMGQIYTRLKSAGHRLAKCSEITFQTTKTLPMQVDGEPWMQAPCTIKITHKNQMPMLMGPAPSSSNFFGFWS
5-HT7, sequence (P34969 whole entry, species assumed): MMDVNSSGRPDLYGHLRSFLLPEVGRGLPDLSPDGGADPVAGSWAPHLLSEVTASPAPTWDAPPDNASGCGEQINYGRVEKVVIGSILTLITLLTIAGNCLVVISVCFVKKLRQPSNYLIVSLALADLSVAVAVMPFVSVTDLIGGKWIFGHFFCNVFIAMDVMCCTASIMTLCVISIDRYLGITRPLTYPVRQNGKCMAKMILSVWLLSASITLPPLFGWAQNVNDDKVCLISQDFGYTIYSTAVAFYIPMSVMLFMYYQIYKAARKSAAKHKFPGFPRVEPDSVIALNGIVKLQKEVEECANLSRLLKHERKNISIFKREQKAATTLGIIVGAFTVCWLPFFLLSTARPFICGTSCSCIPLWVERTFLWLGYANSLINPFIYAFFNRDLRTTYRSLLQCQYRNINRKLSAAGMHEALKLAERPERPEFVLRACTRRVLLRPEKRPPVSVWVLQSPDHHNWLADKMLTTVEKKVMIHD
5-HT1D, sequence (P28221 whole entry, species assumed): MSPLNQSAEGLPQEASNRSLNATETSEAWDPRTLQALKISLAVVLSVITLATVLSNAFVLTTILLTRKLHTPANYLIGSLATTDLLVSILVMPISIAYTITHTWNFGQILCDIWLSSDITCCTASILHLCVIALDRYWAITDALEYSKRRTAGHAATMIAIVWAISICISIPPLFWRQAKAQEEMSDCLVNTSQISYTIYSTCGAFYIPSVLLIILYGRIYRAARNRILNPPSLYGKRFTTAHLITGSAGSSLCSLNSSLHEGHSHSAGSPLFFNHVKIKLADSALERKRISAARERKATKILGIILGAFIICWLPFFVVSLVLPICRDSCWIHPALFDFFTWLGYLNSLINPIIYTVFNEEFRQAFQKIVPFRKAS
5-HT5A, sequence (P47898 whole entry, species assumed): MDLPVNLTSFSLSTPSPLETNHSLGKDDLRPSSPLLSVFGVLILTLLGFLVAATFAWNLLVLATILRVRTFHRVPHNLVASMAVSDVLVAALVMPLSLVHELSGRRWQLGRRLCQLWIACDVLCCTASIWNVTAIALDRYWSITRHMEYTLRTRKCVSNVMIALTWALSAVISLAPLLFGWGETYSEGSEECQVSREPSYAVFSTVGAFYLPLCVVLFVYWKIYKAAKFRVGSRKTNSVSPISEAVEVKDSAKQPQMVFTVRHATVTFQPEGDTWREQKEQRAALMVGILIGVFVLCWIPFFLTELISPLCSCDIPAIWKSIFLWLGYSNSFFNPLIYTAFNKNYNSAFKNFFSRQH
5-HT3, sequence (P46098 24-478, species assumed): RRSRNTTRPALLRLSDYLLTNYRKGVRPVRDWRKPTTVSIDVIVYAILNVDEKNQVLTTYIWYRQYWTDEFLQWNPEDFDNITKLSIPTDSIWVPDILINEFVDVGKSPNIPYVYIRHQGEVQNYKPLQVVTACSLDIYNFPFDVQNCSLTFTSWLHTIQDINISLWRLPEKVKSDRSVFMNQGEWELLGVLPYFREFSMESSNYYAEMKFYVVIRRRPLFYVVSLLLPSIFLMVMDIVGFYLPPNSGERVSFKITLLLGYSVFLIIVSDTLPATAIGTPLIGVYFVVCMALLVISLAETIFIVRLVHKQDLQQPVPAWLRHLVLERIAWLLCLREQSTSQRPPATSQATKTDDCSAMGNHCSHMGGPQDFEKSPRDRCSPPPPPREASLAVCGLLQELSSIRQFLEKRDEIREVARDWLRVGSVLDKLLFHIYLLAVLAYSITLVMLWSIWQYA

Compound: Cc1nc2sccn2c(=O)c1CCN1CCC(=C(c2ccccc2)c2ccc(F)cc2)CC1 [R59022]
- Activity of DGKα, percent of control ([1]; 20 μM inhibitor, liposomes with dioleoyl DAG, cell homogenate): decreased by about half
- Potency against DGKα with other DAG species ([1]; 20 μM, liposomes containing dioctanoyl or stearoyl arachidonoyl DAG): similarly potent
- IC50 ([1]; read-out: IC50 for DGKα, cell homogenate, 1 mM ATP, 10 mol% DAG): ~25 µM
- Inhibition of DGKγ [2]: did not inhibit
- Inhibition of DGKε [3]: reported to inhibit
- Percent Inhibition of Binding 5-HT7 ([4]; 10 μM test compound, n=4): 98.5%
- Ki ([4]; read-out: Ki 5-HT7, Cheng-Prusoff from best-fit IC50): 14.2 nM
- Percent Inhibition of Binding 5-HT1D ([5]; 10 μM test compound, n=4): 90.4%
- Ki ([5]; read-out: Ki 5-HT1D, Cheng-Prusoff from best-fit IC50): 12.3 nM
- Percent Inhibition of Binding 5-HT3 [6]: 10.9%
- Percent Inhibition of Binding 5-HT5A ([7]; 10 μM test compound, n=4): 92.0%
- Ki ([7]; read-out: Ki 5-HT5A, Cheng-Prusoff from best-fit IC50): 18 nM
- Inhibition of DGKθ [8]: reported to inhibit
- Agonist activity at 5-HTRs [9]: very low to no activity
